The subject of data set [1] is Helicobacter pylori. Nature of the data set: Antibacterial activity against wild type Helicobacter pylori 055. It counts as functional.
Data set [2] can be described thus: Intrinsic clearance in human liver microsomes at 2 uM assessed per mg of protein. It counts as ADME, Microsome. The settings on record: read-out: CLH.
Data set [3] is described as follows: Intrinsic clearance in mouse liver microsomes at 2 uM assessed per mg of protein. The settings on record: read-out: CLH. Type of data set: ADME, Microsome. Background: Microsomes from liver hold many membrane-bound enzymes, among them those of drug oxidation.
The test system of data set [4] is Helicobacter pylori. As to the kind of experiment: Ratio of MIC for wild type Helicobacter pylori 055 to MIC for AcrAB-TolC efflux pump-dificient Helicobacter pylori.
Data set [5] has as its target T1, Glutamate racemase (Helicobacter pylori J99, UniProt Q9ZLT0).
T1 sequence (Q9ZLT0 whole entry): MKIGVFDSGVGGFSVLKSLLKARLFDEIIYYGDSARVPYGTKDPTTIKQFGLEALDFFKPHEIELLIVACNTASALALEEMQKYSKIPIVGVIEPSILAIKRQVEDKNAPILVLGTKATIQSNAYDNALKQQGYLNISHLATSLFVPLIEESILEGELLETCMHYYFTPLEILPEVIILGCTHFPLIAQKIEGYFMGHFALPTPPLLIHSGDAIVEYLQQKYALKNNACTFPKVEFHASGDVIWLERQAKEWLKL
Nature of the data set: Inhibition of Helicobacter pylori J99 glutamate racemase. In short, it runs like this: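 The racemase was expressed from the murI gene of H. pylori J99 chromosomal DNA. IC50 was taken as the mean of duplicate determinations, using a method cited from earlier work.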

In data set [6] the test system is Helicobacter pylori. As to the kind of experiment: Antibacterial activity against AcrAB-TolC efflux pump-dificient Helicobacter pylori. Type of data set: functional.

≈ marks a conversion by molar mass, not a printed value.

Results on 11 compounds are retold here after ChEMBL document CHEMBL2086265, “Design of inhibitors of Helicobacter pylori glutamate racemase as selective antibacterial agents: incorporation of imidazoles onto a core pyrazolopyrimidinedione scaffold to improve bioavailabilty” (Bioorg Med Chem Lett, 2012).

What is called MIC is the smallest concentration in the dilution series that meets the test's criterion for growth inhibition. Higher therefore signals weaker potency. What is called IC50 is the concentration needed to halve the response being measured. Read a high IC50 as weaker potency in that assay. In the case of `Cn1cncc1-c1c2c(=O)n(CC3CC3)c(=O)n(CC3CC3)c2nn1Cc1ccnc2ccc(Cl)cc12`, the results for the MIC in data set [1] and in data set [6] were 2 mg/L (≈ 3.88 µM) and 0.9 mg/L (≈ 1.74 µM), respectively. For the same compound, the microsomal CLint at 2 µM in data set [2] was under 14 µL/min/mg; in data set [3] it was 44 µL/min/mg. Besides, in data set [4], the Ratio result is given as “<=2”. The compound also registered an IC50 in data set [5] of 0.069 µM.

Turning to `CC(C)n1c(=O)c2c(-c3cncn3C)n(Cc3ccnc4ccc(Cl)cc34)nc2n(CC2CC2)c1=O`, the minimal inhibitory concentration (MIC) in data set [1] and in data set [6] was 16 mg/L (≈ 31.7 µM) in each case. The values for the microsomal CLint at 2 µM in data set [2] and in data set [3] were 53 µL/min/mg and 51 µL/min/mg, respectively. Also, the Ratio entry in data set [4] was “<=2”. This compound also yielded an IC50 in data set [5] of 0.22 µM.

Turning to `C#CC(C)n1c(=O)c2c(-c3cncn3C)n(Cc3ccnc4ccc(Cl)cc34)nc2n(CC2CC2)c1=O` (stereo unspecified), the MIC in data set [1] and in data set [6] was 8 mg/L (≈ 15.6 µM) throughout. The microsomal CLint at 2 µM was found to be 21 µL/min/mg in data set [2] and 65 µL/min/mg in data set [3]. The Ratio entry in data set [4] was “<=2”. The compound further returned an IC50 in data set [5] of 0.46 µM.

Consider `C#CCn1c(=O)c2c(-c3cc(C#N)cn3C)n(Cc3ccnc4ccc(Cl)cc34)nc2n(CC2CC2)c1=O`, for which the MIC in data set [1] was 0.75 mg/L (≈ 1.43 µM); in data set [6], 0.3 mg/L (≈ 0.573 µM). The microsomal CLint at 2 µM is under 14 µL/min/mg in data set [2] and 16 µL/min/mg in data set [3]. Also, the Ratio entry in data set [4] is “<=2”. Further, the IC50 in data set [5] turned out to be 0.028 µM.

Take `CCn1c(=O)c2c(-c3cc(C#N)cn3C)n(Cc3ccnc4ccc(Cl)cc34)nc2n(CC2CC2)c1=O`: the MIC came out at 0.75 mg/L (≈ 1.46 µM) in data set [1] and 0.6 mg/L (≈ 1.17 µM) in data set [6]. Also, the microsomal CLint at 2 µM stood at 25 µL/min/mg in data set [2] and 17 µL/min/mg in data set [3]. The Ratio entry in data set [4] was “<=2”. This compound showed an IC50 in data set [5] of 0.07 µM.

As to `C=CCn1c(=O)c2c(-c3cc(C#N)cn3C)n(Cc3ccnc4ccc(Cl)cc34)nc2n(CC2CC2)c1=O`, the MIC in data set [1] was 1.5 mg/L (≈ 2.85 µM); in data set [6], 1 mg/L (≈ 1.9 µM). In addition, the microsomal CLint at 2 µM in data set [2] stood at 33 µL/min/mg; in data set [3], 76 µL/min/mg. In addition, the Ratio result in data set [4] is reported as “<=2”. The same compound had an IC50 in data set [5] of 0.07 µM.

For `CC#CCn1c(=O)c2c(-c3cc(C#N)cn3C)n(Cc3ccnc4ccc(Cl)cc34)nc2n(CC2CC2)c1=O`, the MIC in data set [1] and in data set [6] was 2 mg/L (≈ 3.72 µM) in each case. Besides, the results for the microsomal CLint at 2 µM in data set [2] and in data set [3] were 99 µL/min/mg and over 100 µL/min/mg, respectively. Moreover, the Ratio result in data set [4] is reported as “<=2”. The IC50 in data set [5] is 0.074 µM.

For the compound `C#CC(C)n1c(=O)c2c(-c3cc(C#N)cn3C)n(Cc3ccnc4ccc(Cl)cc34)nc2n(CC2CC2)c1=O` (stereo unspecified), the MIC in data set [1] was found to be 2 mg/L (≈ 3.72 µM); in data set [6], 8 mg/L (≈ 14.9 µM). The figures for the microsomal CLint at 2 µM in data set [2] and in data set [3] were 91 µL/min/mg and over 100 µL/min/mg, respectively. The Ratio result in data set [4] was “<=2”. In data set [5], this compound had an IC50 of 0.16 µM.

Consider `CC(C)n1c(=O)c2c(-c3cc(C#N)cn3C)n(Cc3ccnc4ccc(Cl)cc34)nc2n(CC2CC2)c1=O`, for which the MIC in data set [1] worked out at 4 mg/L (≈ 7.58 µM); in data set [6], 8 mg/L (≈ 15.2 µM). For the same compound, the microsomal CLint at 2 µM in data set [2] was 26 µL/min/mg; in data set [3], over 100 µL/min/mg. Further, the Ratio result in data set [4] is listed as “<=2”. In data set [5], half-maximal inhibition (IC50) was put at 0.24 µM.

For the compound `C#CCn1c(=O)c2c(-c3nc(C#N)cn3C)n(Cc3ccnc4ccc(Cl)cc34)nc2n(CC2CC2)c1=O`, the MIC in data set [1] is 1 mg/L (≈ 1.9 µM); in data set [6] it was 2 mg/L (≈ 3.81 µM). Moreover, the microsomal CLint at 2 µM in data set [2] is under 14 µL/min/mg; in data set [3] it was 28 µL/min/mg. The Ratio entry in data set [4] is “<=2”. In data set [5], this compound displayed an IC50 of 0.089 µM.

Take `CCn1c(=O)c2c(-c3nc(C#N)cn3C)n(Cc3ccnc4ccc(Cl)cc34)nc2n(CC2CC2)c1=O`: the minimum inhibitory concentration (MIC) in data set [1] and in data set [6] was 2 mg/L (≈ 3.88 µM) throughout. Besides, the microsomal CLint at 2 µM in data set [2] is 51 µL/min/mg; in data set [3], under 14 µL/min/mg. Besides, the Ratio result in data set [4] is reported as “<=2”. Besides, the IC50 in data set [5] is 0.18 µM.
